Assay outcomes deposited in PubChem BioAssay by Sanford-Burnham Center for Chemical Genomics.
Only some compounds are listed: those with a hit (about 0.72% of all), similar ones and a draw of the others.
bIAP inh – bovine intestinal alkaline phosphatase inhibitors, primary screen, selectivity assay for TNAP inhibitor project, biochemical, bovine IAP, CDP-star luminescence; alkaline phosphatase, intestinal [Bos taurus]; purified bovine IAP, 30 min; inhibition, % at 20 µM; 190,000 tested, under 10 active; AID 1019, 2008;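 active = over 50% inhibition of intestinal alkaline phosphatase at 20 µM in the single-dose screen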
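System: Purified bovine intestinal alkaline phosphatase (IAP) enzyme | Input: IAP diluted 1/65,000,000 in the well | Also added: CDP-star chemiluminescent phosphatase substrate, 30 µM final | Dosing: 20 µM single dose | Times: Enzyme reaction for 30 min at room temperature | Detection: Luminescence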
hIAP activ – human IAP activators, primary screen, biochemical, luminescence, uHTS | Intestinal-type alkaline phosphatase (Homo sapiens), P09923 | purified human IAP, CDP-Star luminescence, 30 min; stronger effect = higher value; 1 = vehicle-only enzyme, 0 = enzyme-free background | activation factor at 10 µM | actives 0.16% (n = 330,000) | AID 2524, 2010;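 active = activation factor of the enzyme at least 2-fold when tested at 20 µM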
Target sequence (P09923 whole entry, looked up): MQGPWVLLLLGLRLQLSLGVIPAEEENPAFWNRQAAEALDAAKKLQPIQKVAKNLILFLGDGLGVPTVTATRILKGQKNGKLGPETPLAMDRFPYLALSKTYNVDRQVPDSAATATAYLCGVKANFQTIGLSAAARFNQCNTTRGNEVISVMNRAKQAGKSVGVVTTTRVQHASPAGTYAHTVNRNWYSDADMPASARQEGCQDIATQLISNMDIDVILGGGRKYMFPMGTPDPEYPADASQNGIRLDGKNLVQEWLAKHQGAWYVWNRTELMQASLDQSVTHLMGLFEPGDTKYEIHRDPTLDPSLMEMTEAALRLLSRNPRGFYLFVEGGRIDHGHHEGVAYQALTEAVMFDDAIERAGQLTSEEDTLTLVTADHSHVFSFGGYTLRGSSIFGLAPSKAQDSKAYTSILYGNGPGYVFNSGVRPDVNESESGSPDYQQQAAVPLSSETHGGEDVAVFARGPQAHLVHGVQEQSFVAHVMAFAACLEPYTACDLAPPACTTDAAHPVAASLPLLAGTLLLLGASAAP
mIAP act – activators of mouse IAP, primary screen, biochemical, luminescence, uHTS. intestinal alkaline phosphatase [Mus musculus]. muIAP, CDP-Star luminescence, 30 min; stronger effect = higher value; 1 = vehicle-only enzyme signal, 0 = enzyme-free wells. activation factor at 10 µM. actives 0.24% (n = 330,000). AID 2805, 2010;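 active = activation factor of at least 2 at 20 µM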
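Assay system: mouse IAP enzyme / Compound: DMSO-dissolved test compounds / Timing: 30 min, room temperature / Measured by: luminescence from enzymatic CDP-Star hydrolysis / Control set: DMSO-only wells, enzyme-free buffer wells as negative control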
mIAP block – inhibitors of mouse IAP, primary screen, biochemical, luminescence, uHTS; intestinal alkaline phosphatase [Mus musculus]; purified mouse IAP, CDP-Star luminescence, 30 min; inhibition, % at 10 µM; actives 0.2% (n = 330,000); AID 2806, 2010;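 active = inhibition of at least 40% at 10 µM in the primary screen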;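 note: plate controls were DMSO with enzyme for no effect and no enzyme wells for full effect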
bIAP activator – bovine intestinal alkaline phosphatase activators, primary screen, biochemical, bovine IAP, CDP-star luminescence. activation factor at 20 µM. actives 0.17% (n = 200,000). AID 1016, 2008. alkaline phosphatase, intestinal [Bos taurus]. purified bovine IAP, 30 min; stronger effect = higher value; fold of DMSO-control signal, blank-subtracted;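 active = activation factor of 2 or more at 20 µM, a signal rise over negative controls twice the positive control's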
hIAP block – human IAP inhibitors, primary screen, biochemical, luminescence, uHTS; Intestinal-type alkaline phosphatase (Homo sapiens), P09923; actives 0.12% (n = 330,000); inhibition, % at 10 µM; purified IAP, CDP-Star luminescence, 30 min;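 active = inhibition reaching a set limit with compound at 10 µM in the primary screen, cut at about 35% in these data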;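 note: plate controls were DMSO wells with enzyme for no effect and no-enzyme buffer wells for full effect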
* marks the source's active call; other numbers are inactive results; x = no result given.

SMILES | bIAP inh | hIAP activ | mIAP act | mIAP block | bIAP activator | hIAP block
CC(NC(=O)c1ccco1)C(=O)OCC(=O)N1CCCCCC1 (stereo unspecified) | x | 1 | 1.1 | -10 | x | 0
C/C(=N\OCC(=O)NC12CC3CC(CC(C3)C1)C2)c1cc2ccccc2o1 | -1 | 0.95 | 0.99 | 1 | 1 | 5
COc1ccc(Cl)cc1NC(=S)NNC(=O)c1cccs1 | -30 | 1.7 | 0.85 | 15 | 1.3 | -70
Cc1cccc([C@@H]2[C@@H]3C(=O)N(Cc4ccccc4)C(=O)[C@@H]3[C@]3(C)C(=O)N(c4ccc(C(F)(F)F)cc4)C(=O)N23)c1 | x | 1 | 0.59 | 41* | x | 0
O=C(Nc1nc(-c2ccccc2)cs1)NC1CCCCC1 | 17 | 1 | 2.6* | -157 | 0.8 | -5
Cc1oc(S(=O)(=O)N2CCCCC2)cc1NC(=O)Nc1ccc(Cl)cc1 | x | 1.4 | 2.6* | -156 | x | -35
Cc1cccc(C2=NN(c3ccccc3)[C@H](CO)[C@H]2c2ccc(Cl)cc2)c1 | x | x | 2* | -101 | x | x
CCn1ccnc1CNCc1cn(-c2cc(C)ccc2C)nc1-c1ccccc1 | -170 | 1.2 | 1.3 | -34 | 2.7* | -18
O=C1S/C(=C\C=C\c2ccco2)C(=O)N1c1ccccc1 | 3 | 0.73 | 0.24 | 76* | 1 | 27
CCOC(=O)N1CCC(NC(=O)c2ccc3c(c2)N(Cc2ccc(C)cc2)CCS3)CC1 | -4 | 1 | 1.2 | -23 | 1 | 0
O=C(CNc1cccc2ccccc12)N/N=C/c1ccc(C(=O)O)cc1 | 13 | 0.9 | 0.8 | 20 | 0.9 | 10
CCc1ccc(NC(=O)C(=S)NC2CCCCC2)cc1 | 2 | 1.2 | 0.85 | 15 | 1 | -24
COc1ccc(NC2CCCN(C(=O)C3(C)CCCCC3)C2)cc1OC (stereo unspecified) | x | 1.1 | 0.93 | 7 | x | -12
C[C@H](CO)N1C[C@H](C)[C@@H](CN(C)C(=O)Nc2ccccc2)Oc2ccc(NC(=O)NC3CCCCC3)cc2C1=O | x | 1 | 2.1* | -108 | x | -1
C[C@@H]1NC(=O)c2cc([N+](=O)[O-])cc(I)c2OCC[C@@H](C(=O)NC(CC(=O)O)C(N)=O)NC(=O)[C@H](CC(N)=O)NC1=O (stereo partly specified) | -22 | 0.99 | 0.55 | 45* | 1.2 | 1
O=C(NCC1CCN(Cc2cccc(Cl)c2)CC1)Nc1ccc(Cl)cc1 | x | 1.4 | 3.1* | -210 | x | -42
CC1=C(C#N)C(=O)N(C2CCS(=O)(=O)C2)C(=O)/C1=C\c1ccco1 (stereo unspecified) | x | 1.1 | 0.53 | 47* | x | -8
Cc1ccc(NC(=S)NCC(C)CSc2ccc(Cl)cc2)cc1 (stereo unspecified) | 31 | 1.4 | 2.7* | -165 | 0.7 | -36
COc1ccc(CNC(=S)Nc2ccccc2)cc1Cl | x | 1.1 | 1.4 | -40 | x | -6
Cc1ccc(-n2c(C)cc(/C=N/NC(N)=S)c2C)cc1 | 1 | 1.1 | 0.98 | 2 | 1 | -7
Cc1nc2ccc(C(=O)N3CCCC(CO)(Cc4ccc(F)cc4F)C3)cc2nc1C (stereo unspecified) | x | 1 | 0.98 | 2 | x | -4
OCc1nc2ccccc2n1C/C=C/c1ccccc1 | -125 | 1.1 | 1 | -2 | 2.2* | -14
Fc1cc(NC(=S)NCc2ccc(CNC(=S)Nc3ccc(Cl)c(F)c3)cc2)ccc1Cl | x | 1.1 | 2.1* | -112 | x | -15
Fc1cccc(/C=N/Nc2ncnc3nc[nH]c23)c1 | 0 | 2 | 1.1 | -10 | 1 | -97
COc1cc(C2c3c(oc4ccc(Cl)cc4c3=O)C(=O)N2Cc2ccco2)cc(OC)c1OC (stereo unspecified) | -164 | x | x | x | 2.6* | x
Cc1ccc(NC(=O)C2CCN(S(=O)(=O)c3ccc(N4CCCC4=O)cc3)CC2)cc1Cl | x | 1.8 | 2.6* | -163 | x | -81
CC1CN(c2ccc(NC(=S)NNCCC#N)cc2)CC(C)O1 (stereo unspecified) | x | 1 | 0.99 | 1 | x | 0
CCOC(=O)[C@@H]1[C@H]2COc3ccccc3[C@@H]2N2C(=O)N(c3cccc(F)c3)C(=O)[C@]12C | x | 0.96 | 0.96 | 4 | x | 4
